CHOP UPR activ – apoptotic UPR (CHOP) activation | CHO-CHOP luciferase reporter, luminescence; percent of tunicamycin response over DMSO baseline | activation, % at 10 µM | hit rate 0.34% among 330,000 | AID 449763;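 active = at 10 µM dose, activation of 40% or more, normalized to positive control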;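 also: 100% = tunicamycin at 10 µg/mL and 0% = DMSO alone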
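System: CHO-CHOP luciferase reporter cell line | Buffer or medium: F12 medium containing 10% fetal bovine serum | Doses: One dose, 10 µM in 0.5% DMSO | Times: 6 h compound exposure at 37 °C after overnight seeding | Signal: Luciferase luminescence | Read-out: % activation vs tunicamycin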
MC4R antag cAMP – antagonists of human melanocortin 4 receptor (MC4R); P32245; MC4R-expressing cells, MTII-stimulated cAMP, LANCE TR-FRET; inhibition, % at 6.5 µM; hit rate 0.48% among 360,000;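 active = inhibition above its plate's cutoff, the mean of tested wells on that plate plus 3 SD, cut at about 29% in these data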;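 also: 0% = Melanotan II alone and 100% = Melanotan II plus saturating MCL0020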
Target sequence (P32245 whole entry, looked up): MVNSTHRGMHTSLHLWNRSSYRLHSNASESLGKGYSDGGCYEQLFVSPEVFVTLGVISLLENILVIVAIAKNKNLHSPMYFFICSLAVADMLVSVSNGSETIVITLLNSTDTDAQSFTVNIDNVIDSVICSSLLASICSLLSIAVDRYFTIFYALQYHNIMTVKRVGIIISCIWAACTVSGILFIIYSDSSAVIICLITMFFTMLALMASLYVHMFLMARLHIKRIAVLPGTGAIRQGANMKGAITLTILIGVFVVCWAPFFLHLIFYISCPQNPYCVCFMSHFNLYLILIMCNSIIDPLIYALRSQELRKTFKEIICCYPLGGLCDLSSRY
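System: U2OS cells stably expressing human melanocortin 4 receptor (MC4R). Reagent: Melanotan II challenge after compound preincubation. Doses: 6.5 µM. Times: 30-min compound, 1-h challenge, 1-h detection, room temperature. Measured by: TR-FRET with Eu-cAMP and labeled anti-cAMP, 671 nm. Replicates: singlicate.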
Bfl-1 A1 inh – inhibitors of the anti-apoptotic protein A1, read as caspase activation; MEF A1-2A-BIM cells, Caspase-Glo 3/7 luminescence, 3 h; percent of clofoctol response, vehicle zero; caspase activation, % (concentration not given with the values); hit rate 0.066% among 330,000;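 active = over half of replicate activation scores above 10%, or exactly half above 10 with the replicate mean above 10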
XBP1 UPR activ – activators of adaptive arm of unfolded protein response (XBP1). CHO-XBP1 luciferase reporter, IRE1-XBP1 UPR activation, luminescence; percent of tunicamycin response, DMSO as zero. activation, % at 20 µM. hit rate 0.33% among 330,000. AID 463104;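 active = versus positive control, 20 µM dose yields 30% or more activation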;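 also: 100% = tunicamycin at 10 µg/mL and 0% = DMSO only wells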
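Signal: luciferase luminescence; Assay system: CHO-XBP1 luciferase reporter cells; Amount: one thousand reporter cells per well; Dosing: 20 µM single concentration, DMSO 1%; Benchmarks: high control tunicamycin 10 µg/mL final, low control DMSO vehicle only; Schedule: 6 h compound exposure at 37 °C, 5% CO2; Evaluation: percent activation relative to tunicamycin reference.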
MC4R ag barr – activates human MC4R beta-arrestin recruitment | P32245 | hit rate 0.98% among 360,000 | activation, % at 8.9 µM | U2OS MC4R beta-arrestin complementation, luminescence; percent of melanotan II response, DMSO zero | AID 540308;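 active = activation above a per-plate cutoff, the mean activation of sample wells on that plate plus 3 SD, cut at about 8% in these data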
U2OS cAMP counter – counter-screen for MC4R antagonists: nonselective cAMP signaling inhibitors; hit rate 26% among 1,600; parental U2OS, forskolin cAMP, LANCE TR-FRET; AID 602193; shares compounds with MC4R antag cAMP; inhibition, % at 6.5 µM;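 active = mean inhibition over triplicates above the low-control well mean plus 3 SD, set per campaign, cut at about 13% in these data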;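 also: signal is single emission at 671 nm which falls as cellular cAMP rises; 0% = forskolin-stimulated wells and 100% = buffer without forskolin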
MC4R cAMP antag – human MC4R cAMP antagonism confirmation | shares compounds with MC4R antag cAMP | MC4R-expressing cells, MTII-stimulated cAMP, TR-FRET | inhibition, % at 6.5 µM | hit rate 27% among 1,600 | AID 602195; in the data active = inhibition above about 29%;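 also: 0% = agonist stimulated wells alone and 100% = agonist stimulated wells plus saturating reference antagonist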
The depositor's hits bear a star; · = no result shown. Hits are enriched below; roughly 2% of the tested compounds scored in any of these assays.

SMILES	CHOP UPR activ	MC4R antag cAMP	Bfl-1 A1 inh	XBP1 UPR activ	MC4R ag barr	U2OS cAMP counter	MC4R cAMP antag
CC(C)(C)c1ccc(-n2nc(C#N)c(Cl)cc2=O)cc1	-9	94*	·	-10	-3	41*	89*
O=C(COC(=O)CNC(=O)c1cccc([N+](=O)[O-])c1)Nc1ccccc1OC(F)F	-1	13	1	-3	2	·	·
C[C@@H]1CN([C@@H](C)CO)C(=O)CCCn2nncc2CO[C@@H]1CN(C)S(=O)(=O)c1ccc(Oc2ccccc2)nc1	·	15	·	·	0	·	·
O=C(CCn1c(=S)oc2ccccc21)Nc1cccc(F)c1	-1	0	0	-2	-4	·	·
O=C(N=Nc1c(O)[nH]c2ccc(F)cc12)c1ccc(NS(=O)(=O)c2cccs2)cc1	2	13	-2	-1	2	·	·
Cc1ccc(/C=N/Nc2nncc(-c3ccccc3)n2)o1	3	-23	-1	-3	1	·	·
CC(OC(=O)c1ccc(S(C)(=O)=O)c([N+](=O)[O-])c1)C(=O)NC1C2CC3CC(C2)CC1C3 (centres undefined)	·	29*	·	·	-2	8	21
C[C@H](CO)N1C[C@H](C)[C@@H](CN(C)Cc2cccnc2)Oc2ncc(-c3cccc(C#N)c3)cc2C1=O	·	-2	·	·	-1	·	·
Cc1ccc(C(=O)NNC2=Nc3cccc4cccc2c34)cc1	5	2	0	2	-1	·	·
COCCNC(=O)C1(C)CCCN(Cc2csc(-c3ccc(Cl)cc3)n2)C1 (centres undefined)	·	-5	·	·	-2	·	·
CC(=O)Nc1ccc(S(=O)(=O)Nc2cccc3cccnc23)cc1	-1	-5	0	0	-2	·	·
CCN(CC)S(=O)(=O)c1ccc(OC)c(NC(=O)COc2ccc3c(C)cc(=O)oc3c2)c1	1	114*	0	-2	-1	96*	168*
O=C(Nc1nc2cc(Cl)ccc2s1)C1CCCN(S(=O)(=O)c2cccc3cccnc23)C1 (centres undefined)	2	29*	-1	1	3	2	19
O=C(COc1ccc2c(-c3ccccc3)cc(=O)oc2c1)N1C[C@H]2C[C@@H](C1)c1cccc(=O)n1C2	·	12	·	·	-1	·	·
CC(=O)N(C)C[C@@H]1Oc2ncc(Br)cc2C(=O)N([C@H](C)CO)C[C@@H]1C	·	10	·	·	2	·	·
CC1=NOC(=O)/C1=C\c1ccc(-c2ccccc2Br)o1	·	62*	·	·	-3	9	11
COC1OCC(O)C(NC(=O)N(C)N=O)C1O (centres undefined)	·	2	·	·	-2	·	·
CSc1ccc(CN2CCC2(C)C(=O)Nc2ccc3c(c2)OCO3)cc1 (centres undefined)	·	-5	·	·	-1	·	·
O=C(COc1ccccc1)NC(=S)Nc1cccc(NC(=O)c2ccccc2Cl)c1	0	8	2	0	6	·	·
CC1C/C(=C/c2ccncc2)C(=O)/C(=C/c2ccncc2)C1 (centres undefined)	36	31*	0	2	-1	29*	30*
COc1ccc(CCN2C(=O)CC(N3CCN(S(=O)(=O)c4ccccc4)CC3)C2=O)cc1OC (centres undefined)	-1	33*	0	0	-1	-1	-9
CNC(C)c1ccc(S(N)(=O)=O)cc1 (centres undefined)	0	38*	0	-1	-1	-3	2
CCC(OC(=O)c1ccc(S(C)(=O)=O)c([N+](=O)[O-])c1)C(=O)NC1C2CC3CC(C2)CC1C3 (centres undefined)	·	60*	·	·	-2	-9	12
CNc1ncnc2c1ncn2[C@H]1CN(Cc2ccc3c(c2)OCO3)C[C@@H](CO)O1	·	12	·	·	1	·	·
O=S(=O)([O-])CCC[N+]1(CC#Cc2ccccc2)CCCCC1	-1	35*	0	-4	0	-1	4
SMILES	CHOP UPR activ	MC4R antag cAMP	Bfl-1 A1 inh	XBP1 UPR activ	MC4R ag barr	U2OS cAMP counter	MC4R cAMP antag
Cc1ccc(C(=O)OCC(=O)Nc2sc3c(c2C#N)CCC3)cc1	1	3	0	-2	-1	·	·
O=C(COC(=O)[C@H](Cc1ccccc1)NC(=O)c1cccs1)Nc1c(Cl)cccc1Cl	-3	31*	1	-1	-1	14*	35*
ClCC1NCC(c2ccccc2Cl)c2c1[nH]c1ccccc21 (centres undefined)	-1	36*	1	-3	3	2	3
O=C(NCc1cccc(C(F)(F)F)c1)c1ccc2nc([C@@H]3O[C@H](CO)[C@@H](O)[C@H]3O)[nH]c2c1	·	10	·	·	-1	·	·
O=C(NC(=S)Nc1ccc(-c2ccccc2)cc1)c1ccccc1	·	17	·	·	3	·	·
CCN(CC)C(=O)C1=C(C)N(Cc2ccccc2)C(=O)C(CC(=O)NC2CC2)C1 (centres undefined)	·	9	·	·	3	·	·
FC(F)(F)c1cccc(Cn2c3[n+](c4ccc(C(F)(F)F)cc42)CCCCC3)c1	-1	14	1	0	0	·	·
O=C(O)C1Cc2c([nH]c3ccccc23)C(c2ccc3c(c2)OCO3)N1 (centres undefined)	-1	1	-1	-5	-1	·	·
Cc1cc(C=O)c(C)n1-c1cccc(C(=O)O)c1	-2	33*	-1	-3	0	1	3
CCN(c1ccccc1)S(=O)(=O)c1ccc(C(=O)Nc2ccncc2)cc1	1	4	1	-1	2	·	·
CN(C)S(=O)(=O)c1ccc(N2CCCC2)c(C(=O)NCC(=O)Nc2ccc(F)c(F)c2)c1	0	1	0	-4	-3	·	·
COCCCn1c(=O)/c(=C/c2ccccc2OC(F)F)s/c1=C(\C#N)C(=O)NCCOC	·	1	·	·	0	·	·
COc1ccc(CNC(=O)COC(=O)[C@H](Cc2c[nH]c3ccccc23)NC(=O)c2cccs2)cc1	5	43*	0	-1	-3	22*	14
COc1cc(OC)cc(Oc2ccc(S(=O)(=O)N3CCCCC3)cc2[N+](=O)[O-])c1	0	30*	-1	-2	-1	9	22
COc1ccccc1C1(CCNC(C)c2cccs2)CCOC(C(C)C)C1 (centres undefined)	-1	47*	0	2	1	-4	37*
Cc1nccn1CCC(=O)NC1CC(C)(C)Cc2c1cnn2-c1ccccc1 (centres undefined)	·	-5	·	·	-1	·	·
O=C(COC(=O)C(Cc1ccccc1)NC(=O)c1cccs1)NCc1ccccc1 (centres undefined)	-1	30*	0	0	2	8	21
CC(=O)c1ccc(NC(=O)COC(=O)/C=C/c2cccs2)cc1	1	-3	0	-1	-2	·	·

Assay outcomes as filed in PubChem.
